High-throughput results deposited in PubChem by Johns Hopkins Ion Channel Center.
Sampled rows, rich in hits. Any-hit rate of the full collection: about 3.8%.
KCNQ1 pot: potentiators or activators of KCNQ1 channel, primary screen, cell-based, thallium flux, high-throughput; Potassium voltage-gated channel subfamily KQT member 1 (Homo sapiens), P51787; CHO-K1 KCNQ1, thallium flux FluxOR fluorescence; active compounds read high; B-score at 10 µM; 310,000 tested, 0.35% active;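 active means fluorescence ratio B-score, a plate-corrected score, at least three library SD, with initial intensity B-score within 5 SD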
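Material: CHO-K1 cells stably expressing KCNQ1. Medium: assay buffer for compound exposure, DMSO matched across wells. Reagent: K+/Tl+ depolarizing stimulus. Compound dosing: single-concentration screen. Times: 37 °C overnight plating, 90-min dark dye load, 20-min compound pretreatment. Technique: FluxOR Tl+ flux fluorescence.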
hERG protect: hERG rescue from dofetilide block, primary screen, cell-based, CHO-hERG, FluxOR thallium flux, dofetilide IC70. Voltage-gated inwardly rectifying potassium channel KCNH2 (Homo sapiens), Q12809. dofetilide IC70 present. activation (rescue from dofetilide block), less the hit threshold, % at 10 µM. 310,000 tested, 0.51% active;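 active means activation above the mean of controls blocked by dofetilide plus 5 SD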;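 further: thallium influx through hERG after potassium depolarization seen as dye fluorescence rise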
Target sequence (Q12809 whole entry, looked up): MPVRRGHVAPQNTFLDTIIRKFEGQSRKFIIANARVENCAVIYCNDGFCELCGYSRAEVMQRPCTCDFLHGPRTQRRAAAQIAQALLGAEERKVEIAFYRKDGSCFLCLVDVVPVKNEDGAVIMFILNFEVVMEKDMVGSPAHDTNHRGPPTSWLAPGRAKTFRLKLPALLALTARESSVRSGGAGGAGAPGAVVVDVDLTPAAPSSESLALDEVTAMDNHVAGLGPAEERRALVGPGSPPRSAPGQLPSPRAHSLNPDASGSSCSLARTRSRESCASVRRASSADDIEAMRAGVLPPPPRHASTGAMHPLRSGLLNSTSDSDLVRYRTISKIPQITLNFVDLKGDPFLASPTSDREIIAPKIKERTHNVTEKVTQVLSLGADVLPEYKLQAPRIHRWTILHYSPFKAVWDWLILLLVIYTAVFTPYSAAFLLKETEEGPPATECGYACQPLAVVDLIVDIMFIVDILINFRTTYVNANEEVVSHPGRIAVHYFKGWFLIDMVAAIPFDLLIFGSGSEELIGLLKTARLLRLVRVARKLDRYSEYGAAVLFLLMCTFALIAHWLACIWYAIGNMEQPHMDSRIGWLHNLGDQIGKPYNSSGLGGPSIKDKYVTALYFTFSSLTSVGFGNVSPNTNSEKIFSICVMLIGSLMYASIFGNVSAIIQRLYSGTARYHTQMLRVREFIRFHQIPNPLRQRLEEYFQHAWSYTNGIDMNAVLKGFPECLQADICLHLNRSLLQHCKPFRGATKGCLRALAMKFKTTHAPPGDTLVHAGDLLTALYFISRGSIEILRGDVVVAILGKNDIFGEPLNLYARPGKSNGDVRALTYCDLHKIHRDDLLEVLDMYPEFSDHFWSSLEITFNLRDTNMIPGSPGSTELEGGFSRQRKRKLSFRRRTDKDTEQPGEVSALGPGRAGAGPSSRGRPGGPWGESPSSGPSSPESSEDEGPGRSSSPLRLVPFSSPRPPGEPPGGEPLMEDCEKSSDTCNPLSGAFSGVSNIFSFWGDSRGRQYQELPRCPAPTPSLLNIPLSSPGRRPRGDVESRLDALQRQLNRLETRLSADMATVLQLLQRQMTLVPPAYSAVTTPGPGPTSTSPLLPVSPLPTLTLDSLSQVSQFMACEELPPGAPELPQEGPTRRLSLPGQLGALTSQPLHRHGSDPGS
KCNK9 inh: KCNK9 potassium channel inhibitors, primary screen, HEK293 cells, thallium flux; Potassium channel subfamily K member 9 (Homo sapiens), Q9NPC2; 310,000 tested, 1.2% active; AID 488922, 2010; FluxOR thallium flux fluorescence; active compounds read low; B-score at 10 µM;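 active means ratio B-score over 3 SD below the library mean, with starting fluorescence within 5 SD of its mean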;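 further: negative B-score means less thallium flux so channel inhibition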
Kir21 block: inhibitors of mouse Kir2.1 inward-rectifier potassium channel | HEK293-Kir2.1, FluxOR thallium flux fluorescence; active compounds read low | B-score at 10 µM | 310,000 tested, 0.85% active;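 active means fluorescence ratio B-score at or below minus 3 SD of library scores, with starting-brightness B-score within 2 SD, cut at about -4.2 in these data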;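 further: channel flux triggered by added potassium and thallium sulfate stimulus; B-score of peak minus minimum fluorescence over baseline after thallium stimulus; more negative B-score means stronger Kir2.1 block with less thallium influx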
KCNQ1 inh: inhibitors of human KCNQ1 channel, primary screen, cell-based, thallium flux, high-throughput | CHO-K1 KCNQ1, FluxOR thallium flux fluorescence; active compounds read high | AID 2642, 2010 | 310,000 tested, 1.3% active | Potassium voltage-gated channel subfamily KQT member 1 (Homo sapiens), P51787 | B-score at 10 µM;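 active means compounds whose thallium flux B-score, printed positive for inhibition, exceeds three library SD while starting fluorescence stays within three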;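 further: channel opened by potassium depolarization with thallium stimulus after 20 min compound exposure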
KCNK3 block: human KCNK3 channel inhibitors, primary screen, CHO cells, FluxOR thallium flux, B-score; 340,000 tested, 0.84% active; AID 602410, 2012; FluxOR fluorescence; active compounds read low; B-score at 10 µM;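 active means B-score under library mean minus 4 SD, starting fluorescence ratio at most library mean plus 5 SD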;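 further: more negative B-score means stronger inhibition of thallium flux through KCNK3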
KCNK3 inh conf: retest of human KCNK3 channel inhibitors, confirmation, CHO cells, FluxOR thallium flux, triplicate | shares compounds with KCNK3 block | FluxOR fluorescence; 0% buffer, 100% carvedilol maximal block | ratio percent of control, % at 10 µM | 2,400 tested, 99% active | AID 651638, 2012;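 active means ratio percent of control, averaged over triplicates, above buffer control mean plus 5 SD, cut at about 64% in these data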;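 further: ratio is the fluorescence rise from min to max over baseline after thallium stimulus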
KCNK3 noninduced: thallium flux inhibition in non-induced cells, primary screen, counter-screen for KCNK3 inhibitor project, cell-based, non-induced KCNK3 line, FluxOR thallium, triplicate; shares compounds with KCNK3 block; non-induced KCNK3 parental cells; active compounds read low; thallium flux ratio (lower = more inhibition) at 10 µM; 2,400 tested, 40% active; AID 651747, 2012;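 active means thallium flux ratio, averaged over three wells, more than 5 SD below the buffer control mean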;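 further: host cells are CHO cells without KCNK3 induction; ratio is peak minus trough fluorescence over baseline then normalized to buffer controls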
Numbers without * were called inactive; i = inactive; . = no result shown.

SMILES	KCNQ1 pot	hERG protect	KCNK9 inh	Kir21 block	KCNQ1 inh	KCNK3 block	KCNK3 inh conf	KCNK3 noninduced
Cc1sc2nc(SCC(=O)N3CCOCC3)[nH]c(=O)c2c1-c1ccccc1	i	-17.2	i	1.24	i	i	.	.
CCOc1cccc(C(=O)Nc2cccc(-c3nnc(-c4ccccc4)o3)c2)c1	i	-3.4	i	-1.81	i	-10.7*	121.0*	0.14*
CC(=O)c1c(C)nc2ccc([N+](=O)[O-])cc2c1-c1ccccc1	i	-6.4	i	0.26	i	i	.	.
O=C(Cc1c[nH]c2ccccc12)Nc1ccccc1N1CCOCC1	i	-4.3	i	-2.1	i	i	.	.
O=C(Nc1ccccc1Cl)c1cc2ccccc2o/c1=N\O	i	-10.5	i	1.34	i	i	.	.
CCc1ccccc1NC(=S)N=Nc1c(O)n(C)c2ccc(S(=O)(=O)N3CCOCC3)cc12	i	-2.3	i	-0.25	i	i	.	.
CCOC(=O)C1=C(c2ccccc2)NC(SCC(=O)Nc2cccc(C)c2)=C(C#N)C1c1ccco1 (stereo not drawn)	i	-7.0	-6.67*	-0.32	i	-8.72*	113.3*	i
CC(=O)Oc1ccc(C(=O)Nc2cccc(-c3nnc(-c4ccco4)o3)c2)cc1	i	-12.3	i	-0.01	i	-9.33*	85.3*	i
COc1ccc(C(=O)N2[C@@H](C(C)C)COc3cc(Br)ccc3S2(=O)=O)cc1	.	.	.	.	.	i	.	.
CC1CCCCC1NC(=O)c1cc2c(=O)n3ccccc3nc2n1C (stereo not drawn)	i	-10.9	i	-0.25	i	i	.	.
CC(C)(C)CC(=O)NCCc1csc(-c2ccccc2)n1	i	-9.1	i	0.18	i	i	.	.
c1ccc(CN2CCC(Nc3nc(-c4cccs4)nc4ccccc34)CC2)cc1	i	-41.1	i	-1.01	i	-10*	126.0*	0.14*
O=S(=O)(NCc1csc(-c2cccs2)n1)c1cccs1	i	-10.6	i	-2.28	i	i	.	.
Cc1cc2oc(C(=O)N(Cc3ccccc3)C3CCS(=O)(=O)C3)c(C)c2cc1C (stereo not drawn)	i	-13.5	i	-1.61	i	-11*	92.3*	i
COc1ccc(OC)c(Nc2nc(-c3sc(C)nc3C)cs2)c1	i	-22.2	i	1.12	i	i	.	.
N#Cc1cccc(CN2CCCN(Cc3ccc(F)cc3)S2(=O)=O)c1	i	-3.6	i	-0.69	i	-9.17*	94.0*	0.149*
O=C(Nc1nc(-c2ccccc2)cs1)C1c2ccccc2Oc2ccccc21	i	-14.2	-7.23*	0.4	i	-8.77*	119.3*	i
CCC(C)(C)NC(=O)C(c1ccc(OC)cc1)N(C(=O)CCC(=O)Nc1cc(C)on1)c1cccc(F)c1 (stereo not drawn)	i	-4.4	i	-0.64	i	i	.	.
CCc1nc(N2CCN(C(=S)NCCCOC)CC2)c2c3c(sc2n1)CCCC3	i	-14.1	i	-0.75	i	-8.87*	95.3*	0.15*
COc1ccc(OC)c(NC(=O)CSc2sc3c(O)cc(=O)[nH]c3c2C#N)c1	i	-6.3	i	-0.46	i	i	.	.
OC1CCCN(c2c3c(nc4cc(-c5cccc(Cl)c5)nn24)CCC3)C1 (stereo not drawn)	i	-4.8	i	-0.12	i	-10.5*	92.7*	i
N#C/C(=C(/O)CCl)c1nc(-c2ccccc2)cs1	i	-13.8	i	-0.01	i	i	.	.
O=C(Nc1cccc(-c2nnc(-c3ccccc3)o2)c1)C1CC1	i	-16.2	i	-0.45	i	-9.84*	112.3*	i
COc1cccc(NC(=O)c2cc3ccccc3o/c2=N\O)c1	i	-22.8	i	-3.55	i	-8.74*	124.7*	0.13*
Cc1cc(C)c2nc3sc(C(=O)N4CCOCC4)c(N)c3cc2c1	i	-22.2	i	-1.45	i	-10.7*	115.0*	0.133*
SMILES	KCNQ1 pot	hERG protect	KCNK9 inh	Kir21 block	KCNQ1 inh	KCNK3 block	KCNK3 inh conf	KCNK3 noninduced
CCN(C(=O)COC(=O)CCc1ccccc1)c1ccccc1	i	-3.6	i	0.73	i	-9.48*	80.7*	i
Cc1ccc(NC(=O)COC(=O)c2cccc(C)c2[N+](=O)[O-])cc1S(=O)(=O)N1CCCCC1	.	.	.	.	.	i	.	.
COCCNC(=S)N/N=C/c1c2ccccc2cc2ccccc12	i	-26.8	i	0.64	i	-14*	110.0*	i
O=C(Nc1ccc2c(c1)N(S(=O)(=O)c1cccs1)CCC2)c1c(F)cccc1F	i	-13.7	i	0.95	i	-8.71*	100.7*	i
Oc1ccc(Cl)cc1C1=NNC(c2cc(Br)cc3c2OCOC3)C1 (stereo not drawn)	i	-3.2	i	1.64	i	-8.78*	96.0*	i
COc1cc(CCC(=O)OCC(=O)Nc2ccc(C)cc2Cl)cc(OC)c1OC	i	0.6	i	-1.47	i	i	.	.
CC(=O)c1cccc(OCC(O)CNCCc2ccc(Cl)cc2)c1 (stereo not drawn)	i	-2.2	i	-3.55	i	i	.	.
Cc1sc(NC(=O)c2cc(-c3ccc(Cl)cc3)nc3ccccc23)c(C(N)=O)c1C	i	-11.6	i	0.51	i	i	.	.
O=C1c2ccccc2C(Nc2ccc3c(c2)OCO3)N1Cc1ccco1 (stereo not drawn)	i	-14.1	i	0.36	i	i	.	.
CCN(CC)c1nc(-c2ccc(C(=O)NN)cc2)nc(-c2ccc(C(=O)NN)cc2)n1	i	-0.7	i	-0.37	i	-8.82*	52.3*	i
